Compound activity: PubChem, The Scripps Research Institute Molecular Screening Center
TCR CD3 inh – inhibitors of human TCR-CD3 interaction, primary screen, biochemical, fluorescence, TAMRA-labeled TCR probe; T-cell receptor (TCR); inhibition, % at 9.4 µM; hit rate 0.37% among 360,000; AID 651800, 2012;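 note: recombinant mutant TCR 2C K166C tagged with TAMRA read by polarization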
TDP2 inh – human TDP2 enzyme inhibitors, primary screen, biochemical, epi absorbance, recombinant enzyme; inhibition, % at 12.8 µM; hit rate 0.34% among 370,000; Tyrosyl-DNA phosphodiesterase 2 (Homo sapiens), O95551; T5PNP hydrolysis, p-nitrophenol absorbance 415 nm; AID 720702, 2013;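 active = inhibition above the mean of all tested compounds plus 3 SD, set per campaign, cut at about 25% in these data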
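Material: recombinant human TDP2; quantity: TDP2 enzyme at 120 nM final; medium: Tris-HCl pH 7.5 with MgCl2; compound: single concentration, 12.8 µM nominal, with 1% DMSO; incubation: 2 h enzyme incubation at 37 °C; signal: epi absorbance; measure: percent inhibition; benchmarks: high control without enzyme, low control DMSO plus TDP2; repeats: singlicate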
HTRA1 inh – HTRA1 serine protease inhibitors, primary screen, biochemical, fluorescence polarization, HTS | hit rate 0.5% among 340,000 | Q92743 | recombinant HTRA1, FP-rhodamine activity-based probe | inhibition, % at 5.96 µM; in the data active = inhibition above about 36%
Target sequence (Q92743 whole entry, looked up): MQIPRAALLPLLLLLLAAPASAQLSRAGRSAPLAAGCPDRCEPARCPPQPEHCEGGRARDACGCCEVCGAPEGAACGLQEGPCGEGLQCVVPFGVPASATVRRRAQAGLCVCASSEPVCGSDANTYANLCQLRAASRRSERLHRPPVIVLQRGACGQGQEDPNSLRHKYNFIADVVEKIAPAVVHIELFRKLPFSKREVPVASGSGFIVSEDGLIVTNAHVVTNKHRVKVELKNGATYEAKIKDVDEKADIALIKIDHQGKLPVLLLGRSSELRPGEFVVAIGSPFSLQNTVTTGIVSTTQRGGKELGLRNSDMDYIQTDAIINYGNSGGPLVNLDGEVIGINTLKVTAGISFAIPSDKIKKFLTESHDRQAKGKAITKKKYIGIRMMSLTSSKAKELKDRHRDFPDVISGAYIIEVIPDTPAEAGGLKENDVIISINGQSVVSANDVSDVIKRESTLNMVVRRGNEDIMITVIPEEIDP
PAD4 inh – human PAD4 inhibitors, primary screen, biochemical, fluorescence polarization, 1536-well format. Protein-arginine deiminase type-4 (Homo sapiens), Q9UM07. recombinant PAD4, RCA probe fluorescence polarization. inhibition, % at 6.36 µM. hit rate 0.41% among 330,000. AID 485272, 2010;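 active = percent inhibition above a cutoff equal to the mean of all tested compounds plus 3 SD, cut at about 15% in these data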
SIAE primary – human SIAE inhibitors, primary screen, biochemical, fluorescence polarization, FP-Rh probe, 1536-well HTS | inhibition, % at 9.66 µM | hit rate 0.69% among 370,000 | SIAE FP-Rh probe binding;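 active = inhibition above a cutoff: mean of compounds within the control limits plus 3 SD of those, cut at about 17% in these data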
ABHD4 inh – ABHD4 inhibitors, primary screen, biochemical, fluorescence polarization, mouse | (Lyso)-N-acylphosphatidylethanolamine lipase (Mus musculus), Q8VD66 | purified mABHD4, FP-Rh probe fluorescence polarization | inhibition, % at 8.92 µM | hit rate 0.54% among 370,000 | AID 720543, 2013;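 active = inhibition exceeding the mean over every tested compound plus 3 SD, cut at about 30% in these data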
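System: mouse ABHD4 enzyme, wild type / Medium: HEPES pH 7.0, NaCl, Pluronic buffer / Reagent: FP-Rh activity-based fluorescent probe / Control set: S159A mutant high control, sample median low control / Detection: fluorescence polarization with parallel and perpendicular emission, 525/598 nm / Schedule: 45 min + 60 min at 25 °C / Compound dosing: 8.92 µM, single dose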
PAD4 FP conf – human PAD4 inhibitors, confirmation, biochemical, fluorescence polarization. shares compounds with PAD4 inh. recombinant PAD4, RCA probe fluorescence polarization. inhibition, % at 6.36 µM. hit rate 28% among 1,200. AID 488796, 2010;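 active = mean inhibition across replicates above the hit cutoff set by the earlier primary screen, cut at about 15% in these data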;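 note: inhibitors block active-site labeling by the probe so polarization falls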
HTRA1 inh conf – HTRA1 protease inhibitors, retest, confirmation, biochemical, fluorescence polarization. shares compounds with HTRA1 inh. recombinant HTRA1, FP-rhodamine activity-based probe. inhibition, % at 5.96 µM. hit rate 66% among 1,600. AID 540248, 2011;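 active = mean inhibition over three repeats above a set limit taken from the earlier primary screen, cut at about 37% in these data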;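 note: inhibitors block probe binding so polarization drops and inhibition rises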
BSA TAMRA ctr – compounds interfering with TAMRA-BSA probe, counter-screen for TCR-CD3 interaction inhibitor project, biochemical, fluorescence, TAMRA-labeled BSA. shares compounds with TCR CD3 inh. TAMRA-labeled BSA probe fluorescence counterscreen. inhibition, % at 9.4 µM. hit rate 10% among 1,200. AID 652035, 2013; in the data active = inhibition above about 23%
TCR-CD3 inh conf – TCR-CD3 interaction inhibitors, retest, confirmation, biochemical, fluorescence, TAMRA-labeled TCR probe; inhibition, % at 9.4 µM; TAMRA-labeled TCR probe fluorescence binding assay; shares compounds with TCR CD3 inh; hit rate 48% among 1,200
ABHD4 confirm – ABHD4 inhibitors, retest, confirmation, biochemical, fluorescence polarization, mouse | shares compounds with ABHD4 inh | purified mABHD4, FP-Rh probe fluorescence polarization | inhibition, % at 8.92 µM | hit rate 55% among 1,800;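 active = mean inhibition across replicates above the hit cutoff set in the primary screen, cut at about 30% in these data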
TDP2 inh conf – human TDP2 enzyme inhibitors, retest, confirmation, biochemical, epi absorbance, recombinant enzyme | shares compounds with TDP2 inh | absorbance read-out | inhibition, % at 12.8 µM | hit rate 22% among 1,100 | AID 743263, 2014; in the data active = inhibition above about 25%
SIAE inh conf – human SIAE inhibitors, retest, confirmation, biochemical, fluorescence polarization, FP-Rh probe, triplicate; inhibition, % at 9.66 µM; AID 1117263, 2014; shares compounds with SIAE primary; hit rate 13% among 2,300; SIAE FP-Rh activity-based probe;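 active = mean inhibition of the replicates above the hit cutoff set in the primary screen, cut at about 17% in these data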;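 note: inhibitors lower polarization as more probe stays unbound to SIAE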
A number is an active result; - = inactive; . = no result shown. Shown are actives, neighbours in structure and some others; about 2% of the full set was active somewhere. Cut-off read from the data, not from the text of the source, unless noted: active = inhibition above about 19%; inactive = the rest.

SMILES | TCR CD3 inh | TDP2 inh | HTRA1 inh | PAD4 inh | SIAE primary | ABHD4 inh | PAD4 FP conf | TDP2 inh conf | others
COc1cc(NC(=O)c2ccc(F)cc2)c(OC)cc1NC(=O)CN1CCOCC1 | - | - | - | - | - | - | . | .
CCOC(=O)C1(C)C=C(Nc2ccc(O)cc2)C(=O)N1c1ccc(O)cc1 (centres undefined) | 40.3 | 27.9 | 54.9 | 84.9 | - | 75.6 | - | - | HTRA1 inh conf=-;BSA TAMRA ctr=-;TCR-CD3 inh conf=-;ABHD4 confirm=-
Cn1nc([N+](=O)[O-])c(C(C#N)c2nc3ccccc3n2C)c(Cl)c1=O (centres undefined) | - | - | - | 26 | 27 | - | 17 | . | SIAE inh conf=-
NC(=Nc1ccc(N)cc1)C(N)=Nc1ccc(N)cc1 | - | 50.8 | - | 45.6 | - | 31.0 | - | - | ABHD4 confirm=-
COC(=O)c1ccc2c(c1)SC1=C(CCCC1=O)N2 | 36.9 | - | - | 42.6 | 19.4 | 35.0 | 39.5 | . | BSA TAMRA ctr=76.3;TCR-CD3 inh conf=57.4;ABHD4 confirm=32.1;SIAE inh conf=22.8
COc1cc(-c2nc(-c3ccccc3)c(-c3cccs3)[nH]2)cc(OC)c1O | - | - | 42.6 | - | 19.9 | 35.0 | . | . | HTRA1 inh conf=-;ABHD4 confirm=44.0;SIAE inh conf=-
O=C(O[C@H]1CC[C@@]23CCCN2C(=O)CCC[C@H]3C1)N1CCOCC1 | . | - | . | . | - | - | . | .
CCn1c(CSc2nnc(-c3ccncc3)n2C)nc2cc(C(=O)O)ccc21 | 89 | - | 66 | 52 | 28 | - | 62 | . | HTRA1 inh conf=56;BSA TAMRA ctr=155;TCR-CD3 inh conf=109;SIAE inh conf=39
CCc1ccc(N(CC(=O)NCc2ccc3c(c2)OCO3)C(=O)c2csnn2)cc1 | - | - | - | - | - | - | . | .
CC1=NN(c2ccc(F)cc2)C(=O)C1C(c1cccc(O)c1)c1c(C)[nH]n(-c2ccc(F)cc2)c1=O (centres undefined) | - | 88.6 | - | 68.7 | - | - | - | 47.8
O=c1cc(-c2ccccc2Cl)oc2cccc(O)c12 | - | - | - | - | - | - | . | .
O=c1[nH]c(Nc2ccccc2Cl)cc2ccccc12 | - | 71.4 | - | 28.3 | - | - | - | 42.6
CCOc1ccc(C(=O)NCC(=O)N2CCC(C)CC2)cc1OCC | - | - | - | - | - | - | . | .
CCOC(=O)C1=CCN(S(=O)(=O)c2ccccc2C)C1c1ccc(F)cc1 (centres undefined) | - | - | . | . | - | - | . | .
CCCCNc1c(-c2ccc(OC)c(SC3CCCCC3)c2)nc2cnccn12 | . | . | - | - | . | . | . | .
O=c1[nH]c(Nc2ccc(F)cc2)cc2ccccc12 | - | 76.8 | - | 43.2 | - | - | 16.6 | 64.9
CN(Cc1ccc(Cl)cc1Cl)C(=O)C1CSC2(C)CCC(=O)N12 (centres undefined) | - | - | - | . | - | - | . | .
COc1ccc(S(=O)(=O)N2CCC(C(=O)NCCCn3ccnc3)CC2)cc1C | - | - | - | - | - | - | . | .
O=C(COC(=O)c1c2c(nc3ccccc13)/C(=C\c1ccco1)CC2)NC1CCCC1 | - | - | 58.3 | . | 22.5 | 62.6 | . | . | HTRA1 inh conf=-;ABHD4 confirm=32.4;SIAE inh conf=-
CN1CCN(CCCNC(=O)C2CCN(c3nnc(-n4cccc4)s3)CC2)CC1 | - | - | - | - | - | - | . | .
CCOC(=O)C1=C(C)NC(=O)NC1c1ccccc1Cl (centres undefined) | - | - | - | - | - | - | . | .
CCC(COC)Oc1cc(NCc2ccccc2)c2ncn(C(C)C)c2c1 (centres undefined) | - | 60.9 | - | 24.2 | - | - | - | 34.5
Cn1[nH]c(CSc2ccc(Cl)cc2)cc1=O | - | 48.3 | - | 38.2 | - | - | - | -
COc1ccc(OCC(O)CNC(=O)/C=C/c2cccc([N+](=O)[O-])c2)cc1 (centres undefined) | - | - | - | - | - | - | . | .
O=c1cc(-c2ccc(Cl)cc2)[nH][nH]1 | - | 74.3 | - | 59.8 | - | - | - | -
SMILES | TCR CD3 inh | TDP2 inh | HTRA1 inh | PAD4 inh | SIAE primary | ABHD4 inh | PAD4 FP conf | TDP2 inh conf | others
Nc1ccc(N2CCN(CCCCN3C(=O)C4CCCN4C3=O)CC2)cc1 (centres undefined) | - | - | 38 | 65 | 31 | 81 | - | . | HTRA1 inh conf=-;ABHD4 confirm=-;SIAE inh conf=-
CCOC(=O)c1c(NC(=O)c2ccco2)n(C2CCCCC2)c2nc3ccccc3nc12 | - | 59.8 | - | 15.2 | - | - | 24.6 | 60.2
O=C(NN=c1c(=O)c2ccccc2c1=O)c1ccccc1 | - | 57.0 | - | 44.1 | - | - | 44.9 | 78.0
CCC1(OC(=O)CN(C)C)C(=O)OCc2c1cc1n(c2=O)Cc2cc3c(N)cccc3nc2-1 (centres undefined) | . | . | - | . | . | . | . | .
CCCCC(OC(=O)c1ccco1)C(=O)NCc1ccc(C)cc1 (centres undefined) | - | - | - | - | - | - | . | .
O=C(Nc1ccc(C(=O)N2CCCC2)cc1)C1CCC1 | - | - | - | . | - | - | . | .
Cc1ccc(NCN2C(=O)C3C4C=CC(C4)C3C2=O)cc1 (centres undefined) | - | - | - | - | - | - | . | .
CN1C(=O)NC(c2ccccc2[N+](=O)[O-])C2=C1CCCC2=O (centres undefined) | 85 | - | 77 | 102 | 54 | 89 | 62 | . | HTRA1 inh conf=44;BSA TAMRA ctr=62;TCR-CD3 inh conf=44;ABHD4 confirm=56;SIAE inh conf=80
O=C1CCCC(O)=C1N=Nc1c(Cl)cc(C(F)(F)F)cc1Cl | 26.5 | - | 72.4 | 85.4 | 88.8 | 62.1 | - | . | HTRA1 inh conf=-;BSA TAMRA ctr=-;TCR-CD3 inh conf=-;ABHD4 confirm=-;SIAE inh conf=-
